Reference: ChEMBL document CHEMBL3351269, “Phenylimidazoles as potent and selective inhibitors of coagulation factor XIa with in vivo antithrombotic activity” (J Med Chem, 2014)
pKi: −log10 of the molar value.

Key:
Coagulation factor XI = Coagulation factor XI (Homo sapiens, UniProt P03951); test: Inhibition of human coagulation factor 11a using p-nitroaniline as substrate assessed as substrate hydrolysis by spectrophotometrically
Outline: (§1)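 Purified human enzymes; reaction started by adding enzyme to substrate with or without inhibitor, excess substrate and inhibitor over enzyme, 1% DMSO, room temperature, 10–120 min. pNA read at 405 nm. FXIa, FXIIa and chymotrypsin in HEPES pH 7.4 with NaCl, KCl and PEG; FXa and kallikrein in phosphate pH 7.5; FVIIa in HEPES with CaCl2. IC50 from duplicates over 8–11 concentrations, converted to Ki assuming competitive inhibition.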

Coagulation factor VII = target: T1, Coagulation factor VII (Homo sapiens, UniProt P08709); test: Inhibition of human coagulation factor 7a using H-(D)-Ile-Pro-Arg-pNA as substrate by spectrophotometric analysis; outline: as §1
T1 sequence (P08709 whole entry): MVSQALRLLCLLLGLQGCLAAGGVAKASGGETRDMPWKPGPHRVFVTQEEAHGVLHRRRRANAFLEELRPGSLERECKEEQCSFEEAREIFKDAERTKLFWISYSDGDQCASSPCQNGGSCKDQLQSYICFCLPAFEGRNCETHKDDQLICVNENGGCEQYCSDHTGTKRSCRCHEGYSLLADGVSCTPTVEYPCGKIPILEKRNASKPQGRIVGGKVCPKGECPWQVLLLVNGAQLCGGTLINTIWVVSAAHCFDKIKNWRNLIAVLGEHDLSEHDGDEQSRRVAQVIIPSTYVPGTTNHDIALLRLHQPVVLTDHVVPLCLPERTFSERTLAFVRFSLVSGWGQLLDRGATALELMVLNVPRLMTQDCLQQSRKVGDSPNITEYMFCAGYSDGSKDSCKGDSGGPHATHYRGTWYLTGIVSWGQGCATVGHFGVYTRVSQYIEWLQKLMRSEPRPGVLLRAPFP

Coagulation factor X = Coagulation factor X (Homo sapiens, UniProt P00742); test: Inhibition of human coagulation factor 10a using N-benzoyl-Ile-Glu-(OH, OMe)-Gly-Arg-pNA as substrate by spectrophotometric analysis; outline: as §1
Sequence of Coagulation factor X (P00742 41-179 limits assumed): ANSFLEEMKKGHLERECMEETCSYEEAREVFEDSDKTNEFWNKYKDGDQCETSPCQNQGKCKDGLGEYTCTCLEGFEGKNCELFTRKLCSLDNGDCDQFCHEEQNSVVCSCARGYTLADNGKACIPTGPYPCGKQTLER
Sequence of Coagulation factor X (P00742 235-488 limits assumed): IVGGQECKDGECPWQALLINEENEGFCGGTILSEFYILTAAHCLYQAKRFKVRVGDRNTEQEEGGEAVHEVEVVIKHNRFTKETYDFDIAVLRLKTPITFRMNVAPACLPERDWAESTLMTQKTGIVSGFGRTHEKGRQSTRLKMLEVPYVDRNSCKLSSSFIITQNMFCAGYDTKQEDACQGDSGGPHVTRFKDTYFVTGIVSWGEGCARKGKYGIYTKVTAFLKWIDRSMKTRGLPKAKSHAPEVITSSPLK

Plasma kallikrein = Plasma kallikrein (Homo sapiens, UniProt P03952); test: Inhibition of human plasma kallikrein using H-D-Pro-Phe-Arg-pNA as substrate; outline: as §1
Sequence of Plasma kallikrein (P03952 20-390 limits assumed): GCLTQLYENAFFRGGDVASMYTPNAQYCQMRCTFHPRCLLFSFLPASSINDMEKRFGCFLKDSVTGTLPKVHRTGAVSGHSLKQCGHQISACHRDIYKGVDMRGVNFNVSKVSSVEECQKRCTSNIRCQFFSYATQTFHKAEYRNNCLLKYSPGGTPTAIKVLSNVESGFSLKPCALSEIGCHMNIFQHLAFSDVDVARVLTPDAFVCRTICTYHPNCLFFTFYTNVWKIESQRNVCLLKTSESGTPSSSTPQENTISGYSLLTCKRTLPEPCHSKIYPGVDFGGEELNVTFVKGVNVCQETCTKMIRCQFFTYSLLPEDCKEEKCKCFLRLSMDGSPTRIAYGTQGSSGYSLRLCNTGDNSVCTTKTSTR
Sequence of Plasma kallikrein (P03952 391-638 limits assumed): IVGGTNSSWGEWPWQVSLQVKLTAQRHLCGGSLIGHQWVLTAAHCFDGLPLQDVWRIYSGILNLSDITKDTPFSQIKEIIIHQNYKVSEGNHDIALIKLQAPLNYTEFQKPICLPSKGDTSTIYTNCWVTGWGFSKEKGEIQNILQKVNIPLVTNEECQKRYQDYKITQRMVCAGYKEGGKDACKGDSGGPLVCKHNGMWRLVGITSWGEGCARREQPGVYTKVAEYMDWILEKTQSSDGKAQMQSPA

Coagulation factor XII = target: T2, Coagulation factor XII (Homo sapiens, UniProt P00748); test: Inhibition of human coagulation factor 12a using H-(D)-CHT-Gly-Arg-pNA as substrate by spectrophotometric analysis; outline: as §1
T2 sequence (P00748 whole entry): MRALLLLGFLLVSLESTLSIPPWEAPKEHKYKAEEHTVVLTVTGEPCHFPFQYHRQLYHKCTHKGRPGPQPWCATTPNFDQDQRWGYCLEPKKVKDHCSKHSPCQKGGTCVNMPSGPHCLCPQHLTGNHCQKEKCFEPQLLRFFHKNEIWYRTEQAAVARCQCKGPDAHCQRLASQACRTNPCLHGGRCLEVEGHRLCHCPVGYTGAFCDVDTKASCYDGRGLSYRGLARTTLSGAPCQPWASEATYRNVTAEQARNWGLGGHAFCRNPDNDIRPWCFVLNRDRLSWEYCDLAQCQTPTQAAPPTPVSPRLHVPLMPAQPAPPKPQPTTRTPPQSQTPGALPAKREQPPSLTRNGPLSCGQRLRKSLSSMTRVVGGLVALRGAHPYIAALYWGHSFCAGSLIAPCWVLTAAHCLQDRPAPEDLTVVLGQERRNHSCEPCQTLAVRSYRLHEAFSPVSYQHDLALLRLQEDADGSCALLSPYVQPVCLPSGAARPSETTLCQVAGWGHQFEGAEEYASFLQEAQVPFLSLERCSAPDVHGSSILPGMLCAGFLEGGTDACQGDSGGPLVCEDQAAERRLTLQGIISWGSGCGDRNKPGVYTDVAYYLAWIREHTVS

[1] = Inhibition of human coagulation chymotrypsin using MeO-Suc-Arg-Pro-Tyr-pNA as substrate by spectrophotometric analysis; outline: as §1
[2] = Inhibition of rabbit coagulation factor 11a using p-nitroaniline as substrate assessed as substrate hydrolysis at 37 degC by spectrophotometrically; design: species or system Oryctolagus cuniculus
Outline: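 Rabbit FXIa, chromogenic pNA-release read at 405 nm, run at 37 °C. IC50 from duplicate determinations over 8–11 concentrations, converted to Ki by Ki = IC50/(1+[S]/Km), assuming competitive inhibition.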

[3] = Inhibition of rabbit coagulation thrombin using pyro-Glu-Pro-Argp-NA as substrate by spectrophotometric analysis; design: species or system Oryctolagus cuniculus
Oryctolagus cuniculus = test: Clearance in rabbit plasma at 0.5 mg/kg, iv; type: ADME, organism-based; design: dose 0.5 mg/kg, route intravenous; details: in vivo
Outline: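 Single iv dose of 0.5 mg/kg in rabbits; concentrations measured in rabbit plasma.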

[4] = Plasma protein binding in rabbit at 0.5 mg/kg, iv; type: ADME, organism-based, Oryctolagus cuniculus; design: dose 0.5 mg/kg, route intravenous; details: read-out: PPB (converted)

Sequence of Coagulation factor XI (P03951 19-387 limits assumed): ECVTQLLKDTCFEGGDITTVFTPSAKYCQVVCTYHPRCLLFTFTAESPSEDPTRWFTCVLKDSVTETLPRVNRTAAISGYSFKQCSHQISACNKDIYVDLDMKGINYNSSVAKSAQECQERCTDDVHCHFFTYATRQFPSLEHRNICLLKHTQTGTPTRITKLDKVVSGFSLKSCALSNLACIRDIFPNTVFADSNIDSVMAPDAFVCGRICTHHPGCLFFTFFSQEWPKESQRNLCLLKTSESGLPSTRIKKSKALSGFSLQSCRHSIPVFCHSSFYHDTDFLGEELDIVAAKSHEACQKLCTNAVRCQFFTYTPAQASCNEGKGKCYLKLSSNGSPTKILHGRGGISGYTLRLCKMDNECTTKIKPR
Sequence of Coagulation factor XI (P03951 388-625 limits assumed): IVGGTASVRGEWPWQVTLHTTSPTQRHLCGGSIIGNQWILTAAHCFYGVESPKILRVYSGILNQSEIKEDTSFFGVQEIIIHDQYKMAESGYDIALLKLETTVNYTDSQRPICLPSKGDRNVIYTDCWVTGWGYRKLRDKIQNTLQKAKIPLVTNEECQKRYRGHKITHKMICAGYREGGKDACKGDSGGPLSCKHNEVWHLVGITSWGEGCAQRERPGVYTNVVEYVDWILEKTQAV

pKi (Coagulation factor XI): 9.52
pKi (Coagulation factor VII): 5.37
pKi (Coagulation factor X): 5.19
pKi (Plasma kallikrein): 8.30
pKi (Coagulation factor XII): 5.04
pKi [1]: < 4.68
pKi [2]: 8.92
pKi [3]: < 4.70
clearance (Oryctolagus cuniculus): 1.2 L/h/kg
fraction unbound [4]: 0.15
SMILES: NC[C@H]1CC[C@H](C(=O)N[C@@H](Cc2ccccc2)c2nc(-c3ccc4c(N)n[nH]c4c3)c(Cl)[nH]2)CC1.O=C(O)C(F)(F)F
